The results in this text go back to ChEMBL document CHEMBL1124024, “Crystal structures and pharmacologic activities of 1,4-dihydropyridine calcium channel antagonists of the isobutyl methyl 2,6-dimethyl-4-(substituted phenyl)-1,4-dihydropyridine-3,5-dicarboxylate (nisoldipine) series” (J Med Chem, 1988).

The species named for assay [1] is Cavia porcellus. Kind of assay: Inhibition of tonic (slow) component of K+ depolarization response in guinea pig ileal longitudinal smooth muscle. It counts as functional. Particulars: Muscle tissue. In a few lines:
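Longitudinal strips of terminal ileum from male guinea pigs (300-500 g) held in aerated physiologic saline under 500 mg resting tension, with isotonic recording. A control maximal response to 80 mM KCl depolarizing saline was taken, followed by washout and 30-min re-equilibration. Antagonist was then equilibrated for 30 min and the K+ response measured again. One concentration per tissue; contraction read in mm from baseline.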

Assay [2] addresses Voltage-gated L-type calcium channel (Cavia porcellus). Kind of assay: Inhibition of [3H]nitrendipine binding to guinea pig ileal longitudinal smooth muscle.

By IC50 is commonly meant the concentration needed to halve the response being measured. Take `CO/C(O)=C1\C(C)=NC(C)=C(C(=O)OCC(C)C)C1c1ccc(F)cc1` (configuration not stated): the IC50 is 6.8 nM in assay [1] and 1.5 nM in assay [2]. As to `CO/C(O)=C1\C(C)=NC(C)=C(C(=O)OCC(C)C)C1c1ccccc1C(F)(F)F` (configuration not stated), the IC50 came out at 2.1 nM in assay [1] and 0.027 nM in assay [2]. With `CO/C(O)=C1\C(C)=NC(C)=C(C(=O)OCC(C)C)C1c1cccc(C#N)c1` (configuration not stated), the figures for the IC50 in assay [1] and in assay [2] were 0.27 nM and 0.013 nM, respectively. On to `CO/C(O)=C1\C(C)=NC(C)=C(C(=O)OCC(C)C)C1c1ccccc1[N+](=O)[O-]` (configuration not stated), for which, in assay [1], the IC50 was 0.22 nM. In the case of `CO/C(O)=C1\C(C)=NC(C)=C(C(=O)OCC(C)C)C1c1ccccc1` (configuration not stated), the IC50 in assay [1] came out at 3.3 nM; in assay [2] it was 0.25 nM. As for `CO/C(O)=C1\C(C)=NC(C)=C(C(=O)OCC(C)C)C1c1cccc(C(F)(F)F)c1` (configuration not stated), the results for the IC50 in assay [1] and in assay [2] were 15 nM and 0.14 nM, respectively. Take `CO/C(O)=C1\C(C)=NC(C)=C(C(=O)OCC(C)C)C1c1ccc(Cl)cc1` (configuration not stated): the IC50 in assay [1] amounted to 27 nM; in assay [2] it was 2.8 nM.

Regarding `CO/C(O)=C1\C(C)=NC(C)=C(C(=O)OCC(C)C)C1c1cccc(OC)c1` (configuration not stated), the IC50 worked out at 7.1 nM in assay [1] and 2.3 nM in assay [2].

On to `CO/C(O)=C1\C(C)=NC(C)=C(C(=O)OCC(C)C)C1c1cccc([N+](=O)[O-])c1` (configuration not stated), for which the IC50 in assay [1] stood at 0.59 nM; in assay [2], 0.0081 nM.
